Bioassay records as filed in PubChem BioAssay.
Shown are actives, neighbours in structure and some others; about 4.4% of the full set was active somewhere.
SENP1 inh = human SENP1 catalytic domain inhibitors, primary screen, biochemical, FRET, uHTS | Sentrin-specific protease 1 (Homo sapiens), Q9P0U3 | recombinant SENP1 catalytic domain, CyPet-SUMO1-YPet FRET cleavage | 360,000 compounds, 0.21% hits | inhibition, % at 10 µM;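 active means inhibition at least 30% at 10 µM, raw YFP signal under a set limit, fluorescence ratio 0.5 to 1.5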;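 further: 0% = enzyme with DMSO and 100% = no enzyme wells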
Target sequence (Q9P0U3 419-644 limits assumed): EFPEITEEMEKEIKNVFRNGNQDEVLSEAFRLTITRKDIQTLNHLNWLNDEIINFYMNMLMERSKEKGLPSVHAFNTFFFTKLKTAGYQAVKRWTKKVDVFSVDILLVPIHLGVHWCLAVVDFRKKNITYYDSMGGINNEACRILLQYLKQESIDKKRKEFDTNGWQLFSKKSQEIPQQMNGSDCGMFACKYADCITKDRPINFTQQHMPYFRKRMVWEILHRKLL
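Assay system – human recombinant His6-tagged SENP1 catalytic domain enzyme · Input – SENP1 enzyme, 20 pM final · Buffer or medium – Tris pH 8 buffer plus EDTA, NaCl, BME, BSA, NP40, catalase · Schedule – 50 min reaction at room temperature · Technique – FRET read of cyan and yellow fluorescence · Control set – no-enzyme wells low, DMSO-plus-enzyme wells high control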
GRIN3A LBD mod = binders of NR3A ligand-binding domain, primary screen, biophysical, differential scanning fluorimetry, uHTS | Tm shift relative to glycine control, % at 25 µM | 340,000 compounds, 2.5% hits | Glutamate receptor ionotropic, NMDA 3A (GRIN3A) ligand-binding domain | NR3A LBD differential scanning fluorimetry, Tm shift; 0% = protein alone, 100% = glycine-bound protein;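 active means melting temperature shift of at least 10% of the positive control shift, at one fixed dose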
MPTP block = mitochondrial permeability transition pore inhibitors, primary screen, biochemical, isolated mouse mitochondria, absorbance. Ca2+ swelling absorbance, 30 min. inhibition, % at 10 µM. 360,000 compounds, 1.4% hits. AID 602449, 2012;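 active means inhibition of 50% or more, scaled per plate between neutral and stimulator controls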;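 further: 0% = DMSO wells given calcium and 100% = 1 mM EGTA wells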
EBI2 antag = EBI2 receptor antagonists, beta-arrestin recruitment, primary screen, cell-based, luminescence, 7a,25-OHC stimulation, uHTS. G-protein coupled receptor 183 (Homo sapiens), P32249. 7a,25-OHC stimulated. inhibition, % at 5 µM. 360,000 compounds, 0.81% hits. AID 651636, 2012; in the data active means inhibition above about 38%;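 further: enzyme fragment complementation signal reports receptor beta-arrestin coupling in cells; 0% = agonist plus DMSO wells and 100% = wells without agonist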
Target sequence (P32249 whole entry, looked up, the tested form may be a part): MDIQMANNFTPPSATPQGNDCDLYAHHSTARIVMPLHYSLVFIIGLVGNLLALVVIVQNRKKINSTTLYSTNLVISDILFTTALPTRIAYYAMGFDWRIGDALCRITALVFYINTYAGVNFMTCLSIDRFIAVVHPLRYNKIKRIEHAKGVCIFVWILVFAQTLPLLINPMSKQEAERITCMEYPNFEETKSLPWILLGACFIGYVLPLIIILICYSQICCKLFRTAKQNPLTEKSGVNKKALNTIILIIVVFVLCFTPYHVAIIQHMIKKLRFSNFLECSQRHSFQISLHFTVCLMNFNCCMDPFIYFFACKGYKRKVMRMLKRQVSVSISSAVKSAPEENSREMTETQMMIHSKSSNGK
MPTP counter = fluorescence retest of MPTP screen hits in isolated mitochondria, single concentration; shares compounds with MPTP block; membrane potential, Rhodamine 123 fluorescence; inhibition, % at 10 µM; 5,000 compounds, 78% hits; in the data active means inhibition above about 22%;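 further: 0% = DMSO vehicle and 100% = positive control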
MPTP swell DR = mitochondrial permeability transition pore inhibitors, dose response, biochemical, absorbance, uHTS hits; shares compounds with MPTP block; isolated mitochondria swelling; IC50, µM; 780 compounds, 58% hits; in the data active means IC50 below about 20 µM
MPTP counter DR = fluorescent counter-screen in isolated mitochondria, dose response, counter-screen for MPTP inhibitor project, biochemical, fluorescence, uHTS hits. isolated mitochondria counterscreen, fluorescence read-out. AID 651564, 2012. shares compounds with MPTP block. 780 compounds, 49% hits. IC50, µM; in the data active means IC50 below about 80 µM
An asterisk follows results filed as active; i = inactive; · = no result given.

SMILES	SENP1 inh	GRIN3A LBD mod	MPTP block	EBI2 antag	MPTP counter	others
Cc1csc(N=Nc2ccc(N(C)C)cc2)[n+]1[O-]	-3	·	68*	14	-22	MPTP swell DR=i;MPTP counter DR=>80
COC(=O)/C(=C\Nc1cccc(Cl)c1C)c1ncc(C(F)(F)F)cc1Cl	2	-2	75*	2	8	MPTP swell DR=19*;MPTP counter DR=>80
Cc1cccc(NC(=O)[C@H](Cc2ccccc2)NC(=O)OCc2ccccc2)c1	3	-10	0	-4	·
CCc1noc(C)c1C(=O)N1CCCSC1=Nc1ccccc1C(C)C	0	0	0	10	·
COc1ccc(CNC(=O)N2CCc3nc(Nc4cc(OC)c(OC)c(OC)c4)ncc3C2)cc1	-3	·	0	4	·
Cc1cc(C)c(S(=O)(=O)Nc2cccc(S(=O)(=O)N3CCOCC3)c2)c(C)c1	2	-16	16	6	·
COc1cccc(C(C)(O)c2nc(-c3ccc4c(c3)OCO4)cs2)c1 (stereo not drawn)	1	·	22	0	·
CC(NC(=O)Nc1ccc(Br)cc1)C(C)(C)C (stereo not drawn)	3	-8	78*	6	93*
COC(=O)c1ccc(NC(=S)NCCc2ccccc2C)cc1	-1	29*	100*	-3	83*
CSCc1ccc(C(=O)NCc2ccccc2)cc1	2	-11	1	15	·
O=C(Nc1cc(S(=O)(=O)N2CCCCC2)ccc1Cl)c1ccccc1NS(=O)(=O)c1ccc(F)cc1	-1	21*	97*	-24	60*
COC(=O)c1cn[nH]c1NC(=S)Nc1ccc(C)cc1Cl	1	30*	96*	-3	75*
O=C(c1ccc(Cl)c(S(=O)(=O)N2CCOCC2)c1)N(c1ccccn1)C1CCCCC1	3	-1	-4	-2	·
COC(=O)CNC(=O)c1cccc(-c2ccc(OC)cc2)c1	-1	-2	1	0	·
CC12CCC(O)CC1=CCC1C2CCC2(C)C(c3ccn[nH]3)CCC12 (stereo not drawn)	2	-2	57*	-3	88*
O=C(COC(=O)/C=C/c1ccc(OC(F)F)cc1)NCCN1C(=O)CSC1=O	0	-1	2	37	·
COc1ccccc1N1CCN(S(=O)(=O)c2ccc3c(c2)oc(=O)n3C)CC1	0	1	2	8	·
O=C(NNC1=Nc2cccc3cccc1c23)c1ccc(Br)cc1	-20	4	83*	-8	67*
CCN(CC)S(=O)(=O)c1cccc(NC(=O)CSc2nc3ccccc3[nH]2)c1	1	-4	65*	-10	33*
CC(C)(C)c1ccc(C(=O)N2CCN(c3ccc(N4CCOCC4)nn3)CC2)cc1	-14	1	-1	-2	·
COc1cccc(CNC(=O)CCn2c(=O)c3cccn3c3cccnc32)c1	-2	-1	0	4	·
CC(=O)c1cccc(S(=O)(=O)Nc2ccc3nc(C)sc3c2)c1	5	0	91*	-10	57*
Cc1cc(C(=O)NNC(=S)NCc2ccco2)n(C)n1	0	0	0	4	·
CCN1CCN(CCCNC(=O)CCc2nc(-c3ccc(OC)cc3)no2)CC1	1	-1	4	1	·
CCOc1ccc(S(=O)(=O)N2CCC(C(=O)NCC3CCCO3)CC2)cc1C (stereo not drawn)	1	1	0	6	·
SMILES	SENP1 inh	GRIN3A LBD mod	MPTP block	EBI2 antag	MPTP counter	others
CN/C=C1\C(=O)C(C)(C)Oc2ccc3ccc(=O)oc3c21	2	0	-2	-2	·
Cc1nnsc1SCCNC(=O)Nc1ccc(Cl)cc1	0	28*	88*	5	90*
O=C(COC(=O)CNS(=O)(=O)c1ccc(Br)cc1Cl)Nc1ccc(N2CCOCC2)cc1	4	-1	0	-8	·
Cc1ccc(N=Cc2cc(Cc3ccccc3Cl)cc([N+](=O)[O-])c2O)c(O)c1	7	-4	84*	-10	53*
COc1ccc(-c2cnc3c(NC(C)=O)cc(-c4cccc(C(=O)N(C)C)c4)cn23)cc1OC	-1	·	1	-11	·
Cc1ccc(C2C3=C(CC(C)(C)CC3=O)N=C3c4ccccc4C(=O)C32)cc1 (stereo not drawn)	-12	-6	86*	3	63*
CC1(C)CC(=O)C(C2=NC3(CCCCCC3)Cc3ccccc32)=C(O)C1	-2	-1	3	-6	·
COc1ccc(CCNCC(O)COc2cccc(Br)c2)cc1 (stereo not drawn)	3	-1	60*	-9	-6	MPTP swell DR=5.1*;MPTP counter DR=47*
O=S(=O)(c1ccsc1)N1CC=C(c2ccccc2)CC1	0	-1	0	8	·
COc1cc([N+](=O)[O-])ccc1NC(=O)CCCOc1cccc(C)c1	0	-10	-2	7	·
COC(=O)c1ccc(CNCC(O)COc2ccc(-c3ccccc3)cc2)cc1 (stereo not drawn)	0	-3	89*	-6	-4	MPTP swell DR=8.8*;MPTP counter DR=>80
CC(C)(c1ccccc1)c1ccc(OCC(O)CNC2CCN(Cc3ccccc3)CC2)cc1 (stereo not drawn)	0	1	68*	-6	-12
CCNc1ccc(S(=O)(=O)N(C)C)cc1NCC(=O)Nc1ccc(F)c(Cl)c1	-28	-3	59*	14	70*
Cn1cc(C(=O)Nc2ccc(Cl)c(Cl)c2)cn1	0	2	3	-7	·
O=C(Cc1csc(NC(=O)Nc2cccc(Cl)c2)n1)NC1CCCC1	2	0	79*	0	73*
Cc1c(C)n(Cc2ccccc2)c2ccc(C(=O)OCCCN(C)C)cc12	-2	-5	78*	5	-3
Cc1cccc(Nc2c3c(nc4ccccc24)CCC3)c1	0	-4	78*	-13	74*
c1ccc2c(CSc3ncnc4nc[nH]c34)cccc2c1	-1	-5	56*	-15	41*
CCN(CC(=O)Nc1cc(Cl)ccc1C)C(=O)CCc1nc2ccccc2c(=O)[nH]1	-2	0	0	1	·
Cc1cccc(OCC(=O)Nc2nc3ccc([N+](=O)[O-])cc3s2)c1C	-35	-1	69*	-9	83*
O=C(CCS(=O)(=O)Cc1ccc(Cl)cc1)NCCCN1CCN(c2ccccc2F)CC1	4	2	57*	4	-3	MPTP swell DR=>100;MPTP counter DR=>80
O=C(Cn1nnc(-c2cc(C(F)(F)F)cc(C(F)(F)F)c2)n1)NNC(=S)Nc1ccc(Cl)cc1	2	36*	84*	-11	61*
